The source made the active and inactive calls. The rule behind the calls is not given here.
Key:
[1] = target: T1, Glycogen phosphorylase, liver form (Homo sapiens, UniProt P06737); experiment: (§1) Competitive inhibition of His6-tagged human liver glycogen phosphorylase-a expressed in Escherichia coli BL21 Gold (DE3) assessed as release of inorganic phosphate using varying levels of glucose-1-phosphate and constant concentration of AMP and glycogen measured after 1 min by Dixon plot method
T1 sequence (P06737 whole entry): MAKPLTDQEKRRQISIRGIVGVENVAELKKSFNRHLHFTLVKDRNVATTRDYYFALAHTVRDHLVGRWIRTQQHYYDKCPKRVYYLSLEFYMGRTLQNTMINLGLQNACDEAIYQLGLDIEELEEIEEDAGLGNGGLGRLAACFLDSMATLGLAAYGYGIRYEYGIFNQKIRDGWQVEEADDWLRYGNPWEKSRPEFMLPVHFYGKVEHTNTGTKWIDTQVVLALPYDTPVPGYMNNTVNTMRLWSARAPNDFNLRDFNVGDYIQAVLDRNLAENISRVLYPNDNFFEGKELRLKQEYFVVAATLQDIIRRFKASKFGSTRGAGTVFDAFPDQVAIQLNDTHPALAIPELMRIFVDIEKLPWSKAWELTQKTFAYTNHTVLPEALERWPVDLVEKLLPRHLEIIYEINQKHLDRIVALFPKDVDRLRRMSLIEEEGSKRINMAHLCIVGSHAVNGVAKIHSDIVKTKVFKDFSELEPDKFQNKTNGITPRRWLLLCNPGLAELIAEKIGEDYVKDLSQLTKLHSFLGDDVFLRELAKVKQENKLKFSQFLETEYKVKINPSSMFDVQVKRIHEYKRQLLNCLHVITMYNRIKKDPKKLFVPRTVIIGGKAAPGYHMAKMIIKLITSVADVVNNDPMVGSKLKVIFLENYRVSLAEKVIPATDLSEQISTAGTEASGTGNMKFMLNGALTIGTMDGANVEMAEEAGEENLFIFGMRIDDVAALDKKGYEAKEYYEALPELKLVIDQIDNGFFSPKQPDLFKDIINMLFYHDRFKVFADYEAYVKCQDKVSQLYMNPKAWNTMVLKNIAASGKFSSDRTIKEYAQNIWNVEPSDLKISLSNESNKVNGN

[2] = target: T2, Glycogen phosphorylase, liver form (Homo sapiens) (UniProt P06737); experiment: as §1, with “Lineweaver-Burk” for “Dixon”; assay type: tissue-based
T2 sequence (whole entry): T1 sequence (P06737 whole entry)

[3] = target: T3, Glycogen phosphorylase, muscle form (Oryctolagus cuniculus, UniProt P00489); experiment: Competitive inhibition of rabbit muscle glycogen phosphorylase-a assessed as release of inorganic phosphate using varying levels of glucose-1-phosphate and constant concentration of AMP and glycogen measured after 1 min by Dixon plot method
T3 sequence (P00489 whole entry): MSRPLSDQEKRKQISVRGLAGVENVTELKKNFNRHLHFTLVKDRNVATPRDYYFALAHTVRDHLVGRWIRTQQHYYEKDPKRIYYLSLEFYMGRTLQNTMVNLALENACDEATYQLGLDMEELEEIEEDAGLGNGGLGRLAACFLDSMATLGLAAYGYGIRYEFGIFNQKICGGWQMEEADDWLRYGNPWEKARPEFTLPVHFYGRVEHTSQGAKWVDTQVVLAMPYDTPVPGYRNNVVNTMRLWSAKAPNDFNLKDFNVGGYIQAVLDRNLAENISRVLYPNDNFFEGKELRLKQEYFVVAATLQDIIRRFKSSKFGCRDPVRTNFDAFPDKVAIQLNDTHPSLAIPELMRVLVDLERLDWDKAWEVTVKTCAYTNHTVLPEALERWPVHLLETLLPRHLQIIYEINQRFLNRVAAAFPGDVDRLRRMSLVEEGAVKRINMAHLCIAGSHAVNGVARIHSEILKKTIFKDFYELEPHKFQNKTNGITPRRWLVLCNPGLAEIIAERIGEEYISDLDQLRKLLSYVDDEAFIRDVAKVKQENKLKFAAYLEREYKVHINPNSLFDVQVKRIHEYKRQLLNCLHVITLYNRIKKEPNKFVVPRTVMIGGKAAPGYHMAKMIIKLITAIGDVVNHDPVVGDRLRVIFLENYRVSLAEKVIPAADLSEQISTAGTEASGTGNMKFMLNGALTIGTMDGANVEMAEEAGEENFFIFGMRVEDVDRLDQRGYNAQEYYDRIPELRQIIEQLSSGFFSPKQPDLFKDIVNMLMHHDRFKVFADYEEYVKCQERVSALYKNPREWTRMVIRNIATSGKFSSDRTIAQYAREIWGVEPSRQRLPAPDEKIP
How it was run: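 Rabbit muscle GPa was made by phosphorylating rmGPb with a truncated catalytic γ subunit of rabbit muscle phosphorylase kinase. It was assayed in 30 mM imidazole/HCl pH 6.8 containing 60 mM KCl, 0.6 mM EDTA, 0.6 mM DTT and 0.2% w/v glycogen, with Glc-1-P and inhibitor both varied. Initial velocities were calculated from pseudo-first order rate constants.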

[4] = target: T3, Glycogen phosphorylase, muscle form; experiment: Competitive inhibition of rabbit muscle glycogen phosphorylase-b in presence of varying glucose-1-phosphate levels and AMP
[5] = target: T3, Glycogen phosphorylase, muscle form; experiment: Inhibition of rabbit muscle glycogen phosphorylase-b assessed as release of inorganic phosphate from glucose-1-phosphate in presence of AMP and glycogen
How it was run: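 Isolated rabbit skeletal muscle GPb was assayed in 30 mM imidazole/HCl pH 6.8 with 60 mM KCl, 0.6 mM EDTA and 0.6 mM DTT. […] Initial velocities were derived from pseudo-first order rate constants.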

| Compound | Ki [1] [µM] | inhibition [2] | Ki [3] [µM] | Ki [4] [µM] | IC50 [5] [µM] |
| --- | --- | --- | --- | --- | --- |
| OC[C@H]1O[C@@H](c2nc(-c3ccc4ccccc4c3)c[nH]2)[C@H](O)[C@@H](O)[C@@H]1O | 0.026 | Active | 0.065 | – | – |
| OC[C@H]1O[C@@H](c2nc(-c3ccccc3)c[nH]2)[C@H](O)[C@@H](O)[C@@H]1O | 0.156 | Active | 0.226 | – | – |
| OC[C@H]1O[C@H](O)[C@H](O)[C@@H](O)[C@@H]1O | 4280 | – | – | – | – |
| O=C1CNC(=S)N1 [THIOHYDANTOIN] | – | – | – | 5.1 | – |
| OC[C@H]1O[C@@H](c2cc3ccccc3[nH]2)[C@H](O)[C@@H](O)[C@@H]1O | – | – | – | – | 625 |
